PAFAH2 inh = inhibitors of human PAFAH2 | Q99487 | recombinant PAFAH2, FP-rhodamine activity probe, fluorescence polarization | inhibition, % at 3.39 µM | 340,000 compounds, 0.99% hits | AID 492956;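 active = inhibition above the mean over all tested compounds plus 3 SD, cut at about 30% in these data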;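 also: inhibitors block probe labeling of enzyme so polarization drops; 0% = enzyme with DMSO and 100% = wells lacking PAFAH2 protein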
ASAP1 inh = ASAP1 ArfGAP inhibition. Q9ULH1. ASAP1-stimulated ARF1 GTP hydrolysis, GDP FP detection. inhibition, % at 16.5 µM. 360,000 compounds, 0.19% hits. AID 624377; in the data active = inhibition above about 25%;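 also: 0% = vehicle with enzyme and substrate and 100% = no enzyme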
PAFAH1B2 FP inh = PAFAH1B2 (human) inhibition; P68402; 340,000 compounds, 1.2% hits; AID 492953; inhibition, % at 3.39 µM; recombinant PAFAH1B2, FP-rhodamine activity probe, fluorescence polarization;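 active = inhibition above the mean of all tested compounds plus 3 SD, cut at about 24% in these data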;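 also: 0% = enzyme with DMSO and 100% = wells lacking PAFAH1B2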
Target sequence (P68402 whole entry, looked up): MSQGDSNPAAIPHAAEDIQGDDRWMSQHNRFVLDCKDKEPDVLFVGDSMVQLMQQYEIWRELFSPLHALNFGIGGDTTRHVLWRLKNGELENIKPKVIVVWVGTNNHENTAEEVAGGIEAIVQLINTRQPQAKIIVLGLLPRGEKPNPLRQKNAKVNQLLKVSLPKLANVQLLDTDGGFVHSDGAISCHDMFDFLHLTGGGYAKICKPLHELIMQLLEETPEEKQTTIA
pPAFAH FP inh = pPAFAH (human) enzyme inhibition; inhibition, % at 3.39 µM; 330,000 compounds, 1.5% hits; recombinant pPAFAH, FP-rhodamine probe fluorescence polarization; Q13093;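 active = inhibition above the mean inhibition across the screen plus 3 SD, cut at about 25% in these data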;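 also: inhibitors block binding of the rhodamine activity-based probe so polarization drops; 0% = enzyme with DMSO and 100% = wells lacking pPAFAH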
ARFGAP1 inh = inhibits rat ARF GTPase activating protein 1 | Q62848 | Arfgap1-stimulated ARF1 GTP hydrolysis, GDP FP detection | inhibition, % at 16.5 µM | 360,000 compounds, 0.26% hits;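 active = inhibition above a per-plate limit, mean inhibition of low control wells plus 3 SD, cut at about 25% in these data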;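 also: 0% = DMSO wells with enzyme and 100% = wells lacking Arfgap1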
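Material: rat Arfgap1 catalytic domain, aa 1-136; also added: human ARF1(Δ1-17)-GTP substrate; compound dosing: one concentration, 16.5 µM, DMSO 1.26%; incubation: GTP hydrolysis reaction 2 h at 25 °C; measured by: Tracer-displacement fluorescence polarization with EDTA stop, 620/688 nm; evaluation: % inhibition from polarization; repeats: one replicate per compound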
PAFAH1B3 FP inh = blocks human PAF acetylhydrolase 1B catalytic subunit 3; recombinant PAFAH1B3, FP-rhodamine probe, fluorescence polarization; inhibition, % at 3.39 µM; 340,000 compounds, 0.28% hits;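 active = inhibition above the screen-wide average of all tested compounds plus 3 SD, cut at about 25% in these data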;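 also: 0% = enzyme with DMSO only and 100% = wells lacking PAFAH1B3 protein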
Target sequence (Q15102 whole entry, looked up): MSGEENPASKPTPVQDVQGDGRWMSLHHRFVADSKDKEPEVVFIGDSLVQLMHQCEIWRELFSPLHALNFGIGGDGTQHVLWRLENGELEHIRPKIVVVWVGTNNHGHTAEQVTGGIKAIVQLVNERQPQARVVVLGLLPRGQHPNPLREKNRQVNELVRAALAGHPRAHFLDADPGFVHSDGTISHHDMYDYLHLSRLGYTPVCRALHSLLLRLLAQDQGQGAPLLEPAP
Numbers without * were called inactive; x = no result shown. Rows were chosen to be rich in hits. Some 2.7% of all compounds tested hit in one or more screens of this group.

SMILES	PAFAH2 inh	ASAP1 inh	PAFAH1B2 FP inh	pPAFAH FP inh	ARFGAP1 inh	PAFAH1B3 FP inh
CC1CCN(S(=O)(=O)c2ccc(C(=O)N(C)C3CCS(=O)(=O)C3)cc2)CC1 (stereo not drawn)	-2	-11	13	-7	6	7
CC(=O)c1ccccc1C(=O)N1CCCC(CCC(=O)N2CCN(c3ccccn3)CC2)C1 (stereo not drawn)	9	-5	10	7	-5	6
c1ccc(-c2nc(-c3ccco3)n3ccccc23)cc1	1	-8	3	25*	9	3
Cc1ccc(S(=O)(=O)N2[C@@H](c3ccc(C(C)C)cc3)C(C(=O)O)=C[C@H]2C(C)(C)C)cc1	5	-7	28*	13	3	-3
O=C(NCc1cccnc1)/C(=C/c1ccc(-c2cccc(C(F)(F)F)c2)o1)NC(=O)c1ccccc1	-7	-2	5	30*	2	5
O=C(NCc1cccnc1)c1ccc(S(=O)(=O)Nc2ccccc2)cc1	2	2	4	24	4	6
Cc1cc(O)c2c(c1)C(=O)c1cc(O)cc(O)c1C2=O	10	-5	4	30*	8	20
Cc1ccccc1N=Cc1cc2c(cc1O)OC(N)=C(C#N)C2c1ccccc1 (stereo not drawn)	18	3	-1	26*	-8	-3
N#CC(C#N)=C1C=C2C=C(N3CCCCCC3)CCC2CC1 (stereo not drawn)	21	-7	6	x	2	22
NC(=O)CC(NC(=O)Cc1ccc(Br)cc1)c1ccc(N2CCCCCCC2)c([N+](=O)[O-])c1 (stereo not drawn)	5	-6	7	13	15	2
COc1cc(NC(=O)CSCc2ccc(Cl)cc2Cl)c(C(=O)O)cc1OC	11	-3	2	1	-2	-2
CC(NC(=O)CN1C(=O)NC(Cc2ccccc2)(Cc2ccccc2)C1=O)C12CC3CC(CC(C3)C1)C2 (stereo not drawn)	10	-4	72*	7	0	-3
CCN1CCN(C2=C(NS(=O)(=O)c3ccc(C)cc3)C(=O)c3ccccc3C2=O)CC1	-2	11	8	0	4	6
CCCCCCCCN1C(=O)[C@@H](CC(=O)N2CCCC2)C[C@@]2(C(=O)OC)C1=C[C@H](C(C)(C)C)O[C@@H]2C	x	-6	x	x	-15	x
Cc1ccc(S(=O)(=O)N2CCN(CC(=O)NC3CCCc4ccccc43)CC2)cc1C (stereo not drawn)	9	-10	4	2	-10	2
O=C(COC(=O)/C=C/c1ccc(Cl)cc1Cl)NCC1CCCO1 (stereo not drawn)	26	-4	1	27*	8	10
CSc1ccccc1N=Cc1nc(-c2ccccc2)oc1O	19	2	-1	14	5	3
COc1ccc(/C=C2\C(=N)N3N=C(CC(=O)N4CCOCC4)SC3=NC2=O)cc1	3	-2	2	7	6	-2
O=C(COC(=O)c1ccc(S(=O)(=O)NCc2ccco2)cc1)Nc1ncc(Cl)cc1Cl	16	-3	2	25*	1	2
COc1cccc(-c2cccc3c4c([nH]c23)[C@@H]2C[C@H]3[C@@H](C(=O)N2CC4)[C@H](C)ON3C)c1	x	8	x	x	-2	x
Cc1ccc(Nc2nnc(SC/C(O)=C(\C#N)c3nc4ccccc4[nH]3)s2)c(C)c1	-1	-1	21	29*	-2	8
Cc1ccc(OCC(=O)c2ccc(Cl)s2)c([N+](=O)[O-])n1	3	2	5	25*	6	8
CC(C)=CCC/C(C)=C/CNC(=O)C[C@H]1C[C@H](C(=O)N2CCOCC2)[C@@]2(C)c3[nH]c4cc(CCC(=O)N(C)C)ccc4c3CCN2C1=O	-1	2	-2	30*	2	2
COC(=O)c1cc2c(c3c4cc(F)ccc4n(S(=O)(=O)c4ccccc4)c13)C(=O)N(C)C2	x	9	x	x	1	x
COc1ccc(C(=O)COC(=O)c2cccs2)cc1	12	-2	9	4	-5	4
SMILES	PAFAH2 inh	ASAP1 inh	PAFAH1B2 FP inh	pPAFAH FP inh	ARFGAP1 inh	PAFAH1B3 FP inh
CCCn1nc(NS(=O)(=O)c2cccc3nonc23)c2cc3cccc(C)c3nc21	13	15	10	29*	-3	3
Cc1oc(C(=O)O)cc1COc1cccc2cccnc12	22	-12	9	28*	-12	16
N/C(=N\OC(=O)CCc1ccccc1)c1cccc(Br)c1	6	8	67*	4	7	8
O=C(O)CCCC[n+]1ccccc1	x	-9	x	x	11	x
CC1(CCC(=O)N2CCCC(Nc3ccc(F)cc3)C2)CC1 (stereo not drawn)	2	7	29*	-4	2	8
O=S(=O)(c1cccs1)N1CCC2(CC1)OCCN2S(=O)(=O)c1ccccc1	21	-17	13	2	2	15

Compound activity as filed in PubChem.
